Experimental data as given in ChEMBL document CHEMBL1134327, “Design, synthesis, and pharmacological evaluation of thapsigargin analogues for targeting apoptosis to prostatic cancer cells” (2001).
Several values for one entry are separate records, joined by “and”; a condition that tells them apart may be missing. Equal entries are not always repeated.

Assays:
[1] = Increase in cytosolic [Ca2+] concentration in TSU-Pr1 cells at given effective cytotoxic concentration.; type: functional, Homo sapiens
[2] = Loss of clonogenic survival of human prostate cancer TSU-Pr1 cells.; type: functional; settings: read-out: LC50 (the source's name)
Procedure, shortened: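 TSU-Pr1 human prostatic cancer cells treated with each analogue. Clonogenic survival compared with untreated controls. Value reported as LC50 (µM), the concentration producing 50% loss of clonogenic survival.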

[3] = Loss of clonogenic survival of human prostate cancer TSU-Pr1 cells relative to TG was determined; type: functional
[4] = organism: Oryctolagus cuniculus; assay: Inhibition of rabbit skeletal muscle sarcoplasmic and endoplasmic reticulum [Ca(2+)]-dependent ATPases(SERCA) activity
Procedure, shortened: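 Rabbit skeletal-muscle SR microsomes were prepared by differential centrifugation with a 0.6 M KCl wash. Buffer was pH 7.5 Tris with KCl, MgCl2, EGTA/CaCl2 and A23187. Doses were in nmol/mg SR protein. Activity is % of uninhibited control in triplicate, corrected for residual Ca²⁺-independent ATPase.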

[5] = organism: Oryctolagus cuniculus; assay: Inhibition of rabbit skeletal muscle SERCA activity relative to TG

SMILES	Activity [1]	CC50 [2]	Activity [3]	ID50 (nM (mg SR protein)-1) [4]	Activity [5]	[Ca2+] [1]
C/C=C(/C)C(=O)O[C@H]1C(C)=C2[C@H]([C@@H]1OC(=O)CCCCCCC)[C@@](C)(OC(C)=O)C[C@H](OC(=O)CCCCCCCCCCN)[C@@]1(O)[C@H]2OC(=O)[C@@]1(C)O	420 nM and 242 nM	750 nM	25	40	3	
C/C=C(/C)C(=O)O[C@H]1C(C)=C2[C@H]([C@@H]1OC(=O)CCCCCCC)[C@@](C)(OC(C)=O)C[C@H](OC(=O)CCCCCCCCCCCNC(=O)[C@H](C)N)[C@@]1(O)[C@H]2OC(=O)[C@@]1(C)O	410 nM and 338 nM	280 nM	9.3	16.5	1.2	
C/C=C(/C)C(=O)O[C@H]1C(C)=C2[C@H]([C@@H]1OC(=O)CCCCCCC)[C@@](C)(OC(C)=O)C[C@H](OC(=O)CCCCCCCCCCCNC(=O)[C@@H](N)CC(C)C)[C@@]1(O)[C@H]2OC(=O)[C@@]1(C)O	414 nM	30 nM	1	45	3.4	173 nM
C/C=C(/C)C(=O)O[C@H]1C(C)=C2[C@H]([C@@H]1OC(=O)CCCCCCC)[C@@](C)(OC(C)=O)C[C@H](OC(=O)CCCCCCCCCCCN)[C@@]1(O)[C@H]2OC(=O)[C@@]1(C)O	369 nM and 235 nM	1160 nM	39	35	2.6	
C/C=C(/C)C(=O)O[C@H]1C(C)=C2[C@H]([C@@H]1OC(=O)CCCCCCC)[C@@](C)(OC(C)=O)C[C@H](OC(=O)CCCCCCCCCCCNC(=O)[C@@H](N)Cc1ccccc1)[C@@]1(O)[C@H]2OC(=O)[C@@]1(C)O	446 nM and 406 nM	210 nM	7			
C/C=C(/C)C(=O)O[C@H]1C(C)=C2[C@H]([C@@H]1OC(=O)CCCCCCC)[C@@](C)(OC(C)=O)C[C@H](OC(=O)CCCCCCCCCCCNC(=O)[C@@H](N)CO)[C@@]1(O)[C@H]2OC(=O)[C@@]1(C)O		890 nM	30	10.3	0.8	
C/C=C(/C)C(=O)O[C@H]1C(C)=C2[C@H]([C@@H]1OC(=O)CCCCCCC)[C@@](C)(OC(C)=O)C[C@H](OC(=O)CCCCCNC(=O)[C@@H](N)CC(C)C)[C@@]1(O)[C@H]2OC(=O)[C@@]1(C)O	84 nM and 40 nM	> 20000 nM	>667	3840	287	
C/C=C(/C)C(=O)O[C@H]1C(C)=C2[C@H]([C@@H]1OC(=O)CCCCCCC)[C@@](C)(OC(C)=O)C[C@H](OC(=O)CCC)[C@@]1(O)[C@H]2OC(=O)[C@@]1(C)O [THAPSIGARGIN]		30 nM	1	13.4	1	
C/C=C(/C)C(=O)O[C@H]1C(C)=C2[C@H]([C@@H]1OC(=O)CCCCCCC)[C@@](C)(OC(C)=O)C[C@H](OC(=O)CCCCCN)[C@@]1(O)[C@H]2OC(=O)[C@@]1(C)O	284 nM	> 20000 nM	>667	1330	99	
C/C=C(/C)C(=O)O[C@H]1C(C)=C2[C@H]([C@@H]1OC(=O)CCCCCCC)[C@@](C)(OC(C)=O)C[C@H](OC(=O)CCCCCCCN)[C@@]1(O)[C@H]2OC(=O)[C@@]1(C)O	217 nM	3850 nM	128	223	17	
C/C=C(/C)C(=O)O[C@H]1C(C)=C2[C@H]([C@@H]1OC(=O)CCCCCCC)[C@@](C)(OC(C)=O)C[C@H](OC(=O)CCc1ccc(NC(=O)[C@@H](N)CC(C)C)cc1)[C@@]1(O)[C@H]2OC(=O)[C@@]1(C)O		880 nM	29	466	35	
C/C=C(/C)C(=O)O[C@H]1C(C)=C2[C@H]([C@@H]1OC(=O)CCCCCCC)[C@@](C)(OC(C)=O)C[C@H](OC(=O)CCCCCCN)[C@@]1(O)[C@H]2OC(=O)[C@@]1(C)O	209 nM	10900 nM	364	1210	90	
